What was measured:
Influenza A virus [1] = assay: Antiviral activity against influenza H1N1 virus in MDCK cells assessed as reduction of virus-induced cytopathicity by visual cytopathic effect scoring method; format: functional, organism-based
[2] = molecular target: Human immunodeficiency virus type 1 reverse transcriptase (Human immunodeficiency virus 1, UniProt Q72547); assay: Inhibition of HIV1 reverse transcriptase p66/p51; settings: read-out: IC50
[3] = system: Human immunodeficiency virus 1; assay: Antiviral activity against HIV1 3B in human CEM cells assessed as protection against virus-induced cytopathicity after 4 days; format: functional, organism-based; settings: Human immunodeficiency virus 1, 3B, CCRF-CEM, 96 h
Method in brief: (§1)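 CEM cells (~3 × 10⁵ cells/mL) infected with ~100 CCID₅₀ per mL of HIV-1 (IIIB) or HIV-2 (ROD), then seeded into wells containing compound dilutions. After 4 days at 37 °C, syncytium (giant cell) formation was examined microscopically. EC₅₀ = concentration protecting CEM cells from HIV cytopathicity by 50%.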

Coxsackievirus B4 [4] = assay: Antiviral activity against Coxsackievirus B4 in human HeLa cells assessed as protection against virus-induced cytopathicity; format: functional, organism-based; settings: Enterovirus B
Method in brief: (§2)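 Confluent cell monolayers inoculated with 100 CCID₅₀ virus. After 1-2 h adsorption, residual virus removed and cultures incubated with varying compound concentrations. Cytopathicity scored once it reached completion in untreated infected controls. EC₅₀ = dose reducing virus-induced cytopathogenicity by 50%.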

[5] = Cytotoxicity against african green monkey Vero cells assessed as drug level causing microscopically detectable alteration of normal cell morphology after 3 days; format: cell-based; settings: chlorocebus sabaeus
Method in brief: (§3)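 Serial compound dilutions added to confluent HeLa or Vero monolayers. MCC = minimum concentration causing microscopically detectable alteration of cell morphology after 3 days of incubation.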

[6] = Cytotoxicity against MDCK cells by MTS assay; format: cell-based, Canis lupus familiaris; settings: dog
Vaccinia virus = assay: Antiviral activity against Vaccinia virus Lederle in human HEL cells assessed as protection against virus-induced cytopathicity; format: functional, organism-based; settings: Orthopoxvirus vaccinia
Felid alphaherpesvirus 1 = assay: Antiviral activity against Feline herpesvirus in feline […] cells assessed as inhibition of virus-induced cytopathicity; format: functional, organism-based
Punta Toro virus = assay: Antiviral activity against Punta Toro virus in african green monkey Vero cells assessed as protection against virus-induced cytopathicity; format: functional, organism-based; method in brief: as §2
[7] = Cytotoxicity against human HEL cells assessed as drug level causing microscopically detectable alteration of normal cell morphology after 3 days; format: cell-based
L1210 = assay: Antiproliferative activity against mouse L1210 cells after 2 days; format: cell-based; settings: L1210, 48 h
Method in brief: (§4)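 Cells seeded at 5 × 10⁴ to 7.5 × 10⁴ cells/200 µL with or without serial compound dilutions; incubated at 37 °C for 2 days (L1210) or 3 days (Molt4/C8, CEM). Cell numbers counted with a Coulter counter. CC₅₀ = concentration reducing proliferation by 50% versus untreated controls, read from plots of cell number (% of control) against concentration. Means of at least two independent experiments.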

[8] = Antiproliferative activity against human Molt4/C8 cells after 3 days; format: cell-based; settings: MOLT-4, 72 h; method in brief: as §4
Influenza B virus [9] = assay: Antiviral activity against influenza B virus in MDCK cells assessed as reduction of virus-induced cytopathicity by MTS method; format: functional, organism-based
[10] = molecular target: Human immunodeficiency virus type 1 reverse transcriptase (Human immunodeficiency virus 1, UniProt Q72547, L100I); assay: Inhibition of HIV1 reverse transcriptase p66/p51 L100I mutant; settings: read-out: IC50
Method in brief: (§5)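 Substrate was 0.5 µg poly(rA)/oligo(dT) 10:1 (0.3 µM 3′-OH ends) with 10 µM [³H]dTTP, at 37 °C. Acid-precipitable radioactivity was counted on GF/C filters after TCA washes.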

Influenza B virus [11] = assay: Antiviral activity against influenza B virus in MDCK cells assessed as reduction of virus-induced cytopathicity by visual cytopathic effect scoring method; format: functional, organism-based
[12] = Cytotoxicity against human HeLa cells assessed as drug level causing microscopically detectable alteration of normal cell morphology after 3 days; format: cell-based; method in brief: as §3
[13] = molecular target: Human immunodeficiency virus type 1 reverse transcriptase (Human immunodeficiency virus 1, UniProt Q72547, K103N); assay: Inhibition of HIV1 reverse transcriptase p66/p51 K103N mutant; settings: read-out: IC50; method in brief: as §5
CCRF-CEM = assay: Antiproliferative activity against human CEM cells after 3 days; format: cell-based; settings: 72 h; method in brief: as §4
Influenza A virus H3N2 [14] = assay: Antiviral activity against influenza H3N2 virus in MDCK cells assessed as reduction of virus-induced cytopathicity by MTS method; format: functional, organism-based
[15] = molecular target: Human immunodeficiency virus type 1 reverse transcriptase (Human immunodeficiency virus 1, UniProt Q72547, Y181I); assay: Inhibition of HIV1 reverse transcriptase p66/p51 Y181I mutant; settings: read-out: IC50; method in brief: as §5
[16] = Cytotoxicity against MDCK cells assessed as drug level causing microscopically detectable alteration of normal cell morphology; format: cell-based, Canis lupus familiaris; settings: dog
[17] = system: Respiratory syncytial virus; assay: Antiviral activity against RSV Long in human HeLa cells assessed as protection against virus-induced cytopathicity; format: functional, organism-based; method in brief: as §2
Human alphaherpesvirus 1 [18] = assay: Antiviral activity against thymidine kinase deficient and acyclovir resistant HSV1 KOS in human HEL cells assessed as protection against virus-induced cytopathicity; format: functional, organism-based; settings: Human alphaherpesvirus 1, KOS
Influenza A virus H3N2 [19] = assay: Antiviral activity against influenza H3N2 virus in MDCK cells assessed as reduction of virus-induced cytopathicity by visual cytopathic effect scoring method; format: functional, organism-based
Feline coronavirus = assay: Antiviral activity against Feline coronavirus in feline […] cells assessed as inhibition of virus-induced cytopathicity; format: functional, organism-based; settings: Alphacoronavirus 1
Human alphaherpesvirus 2 = assay: Antiviral activity against HSV2 G in human HEL cells assessed as protection against virus-induced cytopathicity; format: functional, organism-based; settings: Human alphaherpesvirus 2, strain G; method in brief: as §2
[20] = system: Vesicular stomatitis virus; assay: Antiviral activity against VSV in human HeLa cells assessed as protection against virus-induced cytopathicity; format: functional, organism-based
[21] = system: Mammalian orthoreovirus 1; assay: Antiviral activity against Reovirus 1 in african green monkey Vero cells assessed as protection against virus-induced cytopathicity; format: functional, organism-based; settings: Mammalian orthoreovirus 1, Vero; method in brief: as §2
Coxsackievirus B4 [22] = assay: Antiviral activity against Coxsackievirus B4 in african green monkey Vero cells assessed as protection against virus-induced cytopathicity; format: functional, organism-based; settings: Enterovirus B; method in brief: as §2
[23] = system: Vesicular stomatitis virus; assay: Antiviral activity against VSV in human HEL cells assessed as protection against virus-induced cytopathicity; format: functional, organism-based
Sindbis virus = assay: Antiviral activity against Sindbis virus in african green monkey Vero cells assessed as protection against virus-induced cytopathicity; format: functional, organism-based; method in brief: as §2
[24] = Cytotoxicity against feline CRFK cells by MTS assay; format: cell-based, Felis catus; settings: cat
Human respirovirus 3 = assay: Antiviral activity against Parainfluenza virus type 3 in african green monkey Vero cells assessed as protection against virus-induced cytopathicity; format: functional, organism-based; settings: Human respirovirus 3, Vero; method in brief: as §2
[25] = system: Human immunodeficiency virus 2; assay: Antiviral activity against HIV2 ROD in human CEM cells assessed as protection against virus-induced cytopathicity after 4 days; format: functional, organism-based; settings: Human immunodeficiency virus 2, ROD, CCRF-CEM, 96 h; method in brief: as §1
Human alphaherpesvirus 1 [26] = assay: Antiviral activity against HSV1 KOS in human HEL cells assessed as protection against virus-induced cytopathicity; format: functional, organism-based; settings: Human alphaherpesvirus 1, KOS
Influenza A virus [27] = assay: Antiviral activity against influenza H1N1 virus in MDCK cells assessed as reduction of virus-induced cytopathicity by MTS method; format: functional, organism-based; settings: Influenza A virus, H1N1, MDCK

| Compound | EC50 (Influenza A virus [1]) [µM] | IC50 [2] [µM] | EC50 [3] [µM] | EC50 (Coxsackievirus B4 [4]) [µM] | MCC at 72 h [5] [µM] | CC50 [6] [µM] | EC50 (Vaccinia virus) [µM] | EC50 (Felid alphaherpesvirus 1) [µM] | EC50 (Punta Toro virus) [µM] | MCC at 72 h [7] [µM] | IC50 (L1210) [µM] | IC50 [8] [µM] | EC50 (Influenza B virus [9]) [µM] | IC50 [10] [µM] | EC50 (Influenza B virus [11]) [µM] | MCC at 72 h [12] [µM] | IC50 [13] [µM] | IC50 (CCRF-CEM) [µM] | EC50 (Influenza A virus H3N2 [14]) [µM] | IC50 [15] [µM] | other results |
| --- | --- | --- | --- | --- | --- | --- | --- | --- | --- | --- | --- | --- | --- | --- | --- | --- | --- | --- | --- | --- | --- |
| Cc1cc(C)cc(S(=O)(=O)c2c(C(N)=O)[nH]c3ccc(Cl)c(F)c23)c1 | > 4 | 0.003 | 0.001 | 27 | > 100 | 40.6 | > 20 | > 100 | > 100 | > 100 | 46 | 14 | > 4 | 0.002 | > 4 | > 100 | 0.006 | > 28 | > 4 | 0.029 | MCC [16]: 20 µM; EC50 [17]: > 100 µM; EC50 (Human alphaherpesvirus 1 [18]): > 20 µM; EC50 (Influenza A virus H3N2 [19]): > 4 µM; EC50 (Feline coronavirus): > 100 µM; EC50 (Human alphaherpesvirus 2): > 20 µM; EC50 [20]: > 100 µM; EC50 [21]: > 100 µM; EC50 (Coxsackievirus B4 [22]): 100 µM; EC50 [23]: > 20 µM; EC50 (Sindbis virus): > 100 µM; CC50 [24]: > 100 µM; EC50 (Human respirovirus 3): > 100 µM; EC50 [25]: > 10 µM; EC50 (Human alphaherpesvirus 1 [26]): > 20 µM; EC50 (Influenza A virus [27]): > 4 µM |
| Cc1cc(C)cc(S(=O)(=O)c2c(C(=O)NC(C)C(N)=O)[nH]c3ccc(Cl)c(F)c23)c1 (centres undefined) | > 4 | 0.062 | 0.0037 | > 4 | 100 | 6.5 | > 20 | > 20 | > 20 | 100 | 30 | 22 | > 4 | 0.27 | > 4 | 20 | 1.52 | 21 | > 4 | 6.28 | MCC [16]: 20 µM; EC50 [17]: > 4 µM; EC50 (Human alphaherpesvirus 1 [18]): > 20 µM; EC50 (Influenza A virus H3N2 [19]): > 4 µM; EC50 (Feline coronavirus): > 20 µM; EC50 (Human alphaherpesvirus 2): > 20 µM; EC50 [20]: > 4 µM; EC50 [21]: > 20 µM; EC50 (Coxsackievirus B4 [22]): 20 µM; EC50 [23]: > 20 µM; EC50 (Sindbis virus): > 20 µM; CC50 [24]: 51.4 µM; EC50 (Human respirovirus 3): > 20 µM; EC50 [25]: > 10 µM; EC50 (Human alphaherpesvirus 1 [26]): > 20 µM; EC50 (Influenza A virus [27]): > 4 µM |
| Cc1cc(C)cc(S(=O)(=O)c2c(C(=O)NCCS(N)(=O)=O)[nH]c3ccc([N+](=O)[O-])cc23)c1 | > 4 | 0.061 | 0.0027 | ≥ 20 | 100 | 32.7 | > 4 | > 100 | > 20 | 20 | 408 | 244 | > 4 | 0.388 | > 4 | ≥ 100 | 0.787 | 200 | > 4 | > 40 | MCC [16]: 20 µM; EC50 [17]: 20 µM; EC50 (Human alphaherpesvirus 1 [18]): > 4 µM; EC50 (Influenza A virus H3N2 [19]): > 4 µM; EC50 (Feline coronavirus): > 100 µM; EC50 (Human alphaherpesvirus 2): > 4 µM; EC50 [20]: ≥ 100 µM; EC50 [21]: > 20 µM; EC50 (Coxsackievirus B4 [22]): > 20 µM; EC50 [23]: > 4 µM; EC50 (Sindbis virus): > 20 µM; CC50 [24]: > 100 µM; EC50 (Human respirovirus 3): > 20 µM; EC50 [25]: > 10 µM; EC50 (Human alphaherpesvirus 1 [26]): > 4 µM; EC50 (Influenza A virus [27]): > 4 µM |
| Cc1cc(C)cc(S(=O)(=O)c2c(C(=O)NCCC(N)=O)[nH]c3ccc([N+](=O)[O-])cc23)c1 | > 20 | 0.027 | 0.0016 | > 100 | > 100 | > 100 | > 20 | > 100 | > 100 | ≥ 20 | > 500 | > 500 | > 20 | 0.204 | > 20 | > 100 | 0.474 | ≥ 500 | > 20 | 5.53 | MCC [16]: 100 µM; EC50 [17]: > 100 µM; EC50 (Human alphaherpesvirus 1 [18]): > 20 µM; EC50 (Influenza A virus H3N2 [19]): > 20 µM; EC50 (Feline coronavirus): > 100 µM; EC50 (Human alphaherpesvirus 2): > 20 µM; EC50 [20]: > 100 µM; EC50 [21]: > 100 µM; EC50 (Coxsackievirus B4 [22]): > 100 µM; EC50 [23]: > 20 µM; EC50 (Sindbis virus): > 100 µM; CC50 [24]: > 100 µM; EC50 (Human respirovirus 3): > 100 µM; EC50 [25]: > 10 µM; EC50 (Human alphaherpesvirus 1 [26]): > 20 µM; EC50 (Influenza A virus [27]): > 20 µM |

— ChEMBL document CHEMBL1153955, “Indolylarylsulfones bearing natural and unnatural amino acids. Discovery of potent inhibitors of HIV-1 non-nucleoside wild type and resistant mutant strains reverse transcriptase and coxsackie B4 virus” (J Med Chem, 2009)
